Laboratory results reported in ChEMBL document CHEMBL4020770, “Discovery of N-substituted-endo-3-(8-aza-bicyclo[3.2.1]oct-3-yl)-phenol and -phenyl carboxamide series of μ-opioid receptor antagonists” (Bioorg Med Chem Lett, 2017).

Columns and labels:
Mu-type opioid receptor [1] = biological target: T1, Mu-type opioid receptor (Homo sapiens, UniProt P35372); test: Intrinsic activity at recombinant human mu opioid receptor expressed in CHOK1 cells by [35S]GTPgammaS binding assay relative to DAMGO; type: functional, cell-based
T1 sequence (P35372 whole entry): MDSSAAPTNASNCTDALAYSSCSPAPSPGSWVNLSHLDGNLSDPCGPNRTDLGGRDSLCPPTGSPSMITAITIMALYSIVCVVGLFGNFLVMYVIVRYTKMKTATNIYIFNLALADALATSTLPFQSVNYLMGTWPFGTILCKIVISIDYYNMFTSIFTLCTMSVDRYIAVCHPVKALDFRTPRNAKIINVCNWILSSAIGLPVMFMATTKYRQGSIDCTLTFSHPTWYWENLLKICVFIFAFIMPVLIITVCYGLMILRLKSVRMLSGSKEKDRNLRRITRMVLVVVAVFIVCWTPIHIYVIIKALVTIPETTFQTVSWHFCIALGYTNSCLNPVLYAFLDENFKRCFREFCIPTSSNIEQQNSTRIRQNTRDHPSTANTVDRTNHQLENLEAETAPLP
Summary of the method: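 Membranes from CHO-K1 cells stably transfected with human recombinant μ-opioid receptor; agonist activity measured as [35S]-GTPγS binding. Maximum compound-evoked response minus basal, expressed as percentage of the maximum response evoked by DAMGO.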

Mu-type opioid receptor [2] = biological target: T1, Mu-type opioid receptor; test: Displacement of [3H]DPN from recombinant human mu opioid receptor expressed in CHOK1 cell membranes
Summary of the method: (§1)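 Competition binding with the radioligand [3H]-DPN on membranes from CHO-K1 cells stably transfected with human recombinant μ or δ opioid receptor or guinea pig κ opioid receptor. Affinity is reported as pKi.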

[3] = biological target: Delta-type opioid receptor (Homo sapiens, UniProt P41143); test: Displacement of [3H]DPN from recombinant human delta opioid receptor expressed in CHOK1 cell membranes; summary of the method: as §1
Sequence of Delta-type opioid receptor (P41143 whole entry): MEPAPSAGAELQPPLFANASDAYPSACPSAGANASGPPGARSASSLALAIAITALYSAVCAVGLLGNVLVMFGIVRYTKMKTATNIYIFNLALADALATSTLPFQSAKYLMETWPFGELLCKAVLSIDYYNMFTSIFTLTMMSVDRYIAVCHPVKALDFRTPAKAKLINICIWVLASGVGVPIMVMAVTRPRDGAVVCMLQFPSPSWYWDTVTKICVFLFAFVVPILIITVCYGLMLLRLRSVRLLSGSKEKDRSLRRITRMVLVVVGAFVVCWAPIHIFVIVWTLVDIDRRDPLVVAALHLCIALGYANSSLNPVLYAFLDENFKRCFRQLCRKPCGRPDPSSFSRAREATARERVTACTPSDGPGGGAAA

[4] = biological target: Kappa-type opioid receptor (Cavia porcellus, UniProt P41144); test: Displacement of [3H]DPN from guinea pig kappa opioid receptor expressed in CHOK1 cell membranes; summary of the method: as §1
Sequence of Kappa-type opioid receptor (P41144 whole entry): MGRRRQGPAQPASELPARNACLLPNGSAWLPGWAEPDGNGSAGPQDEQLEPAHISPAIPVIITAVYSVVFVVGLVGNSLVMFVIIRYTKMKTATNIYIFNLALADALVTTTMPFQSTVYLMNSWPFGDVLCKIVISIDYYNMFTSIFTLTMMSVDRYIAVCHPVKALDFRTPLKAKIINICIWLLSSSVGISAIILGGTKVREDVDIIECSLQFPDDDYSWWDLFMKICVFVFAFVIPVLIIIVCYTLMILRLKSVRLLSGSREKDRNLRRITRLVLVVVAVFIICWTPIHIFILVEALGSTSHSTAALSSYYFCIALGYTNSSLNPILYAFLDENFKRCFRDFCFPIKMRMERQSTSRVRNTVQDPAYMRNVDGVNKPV

Liver [5] = test: Half life in human liver microsomes; type: ADME, microsome; settings: microsomes
[6] = Half life in rat liver microsomes; type: ADME, microsome; settings: liver microsomes
[7] = (§2) Half life in dog liver microsomes; type: ADME, Canis lupus familiaris, microsome; settings: liver microsomes
Liver [8] = test: as §2; type: ADME, Canis lupus familiaris, microsome; settings: microsomes

Work on `CC(C)(C)c1ccc(CN2[C@@H]3CC[C@@H]2CC(c2cccc(O)c2)C3)cc1` (relative stereo; 20b) yielded an Intrinsic activity (Mu-type opioid receptor [1]) of 97%.

`O=C1c2ccccc2C(=O)N1CCCCN1[C@@H]2CC[C@@H]1CC(c1cccc(O)c1)C2` (relative stereo; 21a) showed an Intrinsic activity (Mu-type opioid receptor [1]) of 26%.

`O=C1c2ccccc2C(=O)N1CCCCN1[C@@H]2CC[C@@H]1CC(c1cccc(O)c1)C2` (relative stereo; 21b) gave an Intrinsic activity (Mu-type opioid receptor [1]) of 97%.

For `O=C(CN1[C@@H]2CC[C@@H]1CC(c1cccc(O)c1)C2)C1CCCCC1` (relative stereo; 22a), the Intrinsic activity (Mu-type opioid receptor [1]) was 33%.

`O=C(CN1[C@@H]2CC[C@@H]1CC(c1cccc(O)c1)C2)C1CCCCC1` (relative stereo; 22b) [listing 1 of 2 here] gave a Ki (Mu-type opioid receptor [2]) of 2 nM, a Ki [3] of 20 nM and a Ki [4] of 0.794 nM. It also gave a t1/2 (Liver [5]) of 13 min.

`O=C(CN1[C@@H]2CC[C@@H]1CC(c1cccc(O)c1)C2)C1CCCCC1` (relative stereo; 22b) [listing 2 of 2 here] showed an Intrinsic activity (Mu-type opioid receptor [1]) of 57%.

With `Oc1cccc(C2C[C@H]3CC[C@H](C2)N3CC(O)Cc2ccccc2)c1` (relative stereo; 23a) [listing 1 of 2 here] the Ki (Mu-type opioid receptor [2]) was 0.251 nM, the Ki [3] was 6.31 nM and the half-life [6] was 2 min. It also gave a half-life [7] of 2 min and a t1/2 (Liver [5]) of 32 min.

In the case of `Oc1cccc(C2C[C@H]3CC[C@H](C2)N3CC(O)Cc2ccccc2)c1` (relative stereo; 23a) [listing 2 of 2 here], the Intrinsic activity (Mu-type opioid receptor [1]) is reported as 1%.

`Oc1cccc(C2C[C@H]3CC[C@H](C2)N3CC(O)Cc2ccccc2)c1` (relative stereo; 23b) [listing 1 of 2 here] showed a Ki (Mu-type opioid receptor [2]) of 10 nM, a Ki [3] of 251 nM and a Ki [4] of 20 nM. The t1/2 (Liver [5]) was greater than 90 min.

For `Oc1cccc(C2C[C@H]3CC[C@H](C2)N3CC(O)Cc2ccccc2)c1` (relative stereo; 23b) [listing 2 of 2 here], the Intrinsic activity (Mu-type opioid receptor [1]) was 36%.

Molecule `NC(=O)c1cccc(C2C[C@H]3CC[C@H](C2)N3CCCc2ccccc2)c1` (relative stereo; 24a) has an Intrinsic activity (Mu-type opioid receptor [1]) of 24%.

Molecule `NC(=O)c1cccc(C2C[C@H]3CC[C@H](C2)N3CCCc2ccccc2)c1` (relative stereo; 24b) has an Intrinsic activity (Mu-type opioid receptor [1]) of 48%.

`NC(=O)c1cccc(C2C[C@H]3CC[C@H](C2)N3Cc2c(F)cccc2F)c1` (relative stereo; 26a) gave an Intrinsic activity (Mu-type opioid receptor [1]) of 26%.

Molecule `NC(=O)c1cccc(C2C[C@H]3CC[C@H](C2)N3Cc2c(F)cccc2F)c1` (relative stereo; 26b) has an Intrinsic activity (Mu-type opioid receptor [1]) of 19%.

`CC(C)(C)c1ccc(CN2[C@@H]3CC[C@@H]2CC(c2cccc(C(N)=O)c2)C3)cc1` (relative stereo; 28a) gave an Intrinsic activity (Mu-type opioid receptor [1]) of 92%.

For `CC(C)(C)c1ccc(CN2[C@@H]3CC[C@@H]2CC(c2cccc(C(N)=O)c2)C3)cc1` (relative stereo; 28b) [listing 1 of 2 here], the Ki (Mu-type opioid receptor [2]) was 10 nM, the Ki [3] was 200 nM and the Ki [4] was 31.6 nM.

For `CC(C)(C)c1ccc(CN2[C@@H]3CC[C@@H]2CC(c2cccc(C(N)=O)c2)C3)cc1` (relative stereo; 28b) [listing 2 of 2 here], the Intrinsic activity (Mu-type opioid receptor [1]) was 73%.

For `NC(=O)c1cccc(C2C[C@H]3CC[C@H](C2)N3CCCCN2C(=O)c3ccccc3C2=O)c1` (relative stereo; 29a), the Intrinsic activity (Mu-type opioid receptor [1]) was 0%.

Work on `NC(=O)c1cccc(C2C[C@H]3CC[C@H](C2)N3CCCCN2C(=O)c3ccccc3C2=O)c1` (relative stereo; 29b) [listing 1 of 2 here] yielded a Ki (Mu-type opioid receptor [2]) of 31.6 nM, a Ki [3] of 200 nM and a t1/2 (Liver [8]) of 11 min.

`NC(=O)c1cccc(C2C[C@H]3CC[C@H](C2)N3CCCCN2C(=O)c3ccccc3C2=O)c1` (relative stereo; 29b) [listing 2 of 2 here] showed an Intrinsic activity (Mu-type opioid receptor [1]) of 75%.

Molecule `NC(=O)c1cccc(C2C[C@H]3CC[C@H](C2)N3CC(=O)C2CCCCC2)c1` (relative stereo; 30a) has an Intrinsic activity (Mu-type opioid receptor [1]) of 41%.

`NC(=O)c1cccc(C2C[C@H]3CC[C@H](C2)N3CC(=O)C2CCCCC2)c1` (relative stereo; 30b) gave an Intrinsic activity (Mu-type opioid receptor [1]) of 93%.

`NC(=O)c1cccc(C2C[C@H]3CC[C@H](C2)N3CC(O)Cc2ccccc2)c1` (stereo in doubt; 31b) gave an Intrinsic activity (Mu-type opioid receptor [1]) of 39%.
